# Screening results deposited in PubChem BioAssay by Broad Institute.
# An excerpt weighted towards active compounds, which were near 2.4% of everything screened.
# S100A4 inh HTS = S100A4-myosin IIA interaction inhibition | P26447 | S100A4/TAMRA-MyoIIA peptide fluorescence polarization | inhibition, % at 10.7 µM | hit rate 0.14% among 360,000;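 active = mean inhibition of at least 70% across replicates, with every replicate also reaching that level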
#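 Material: human S100A4 monomer with TAMRA-labelled myosin IIA peptide; buffer or medium: HEPES pH 7.2 with CaCl2, KCl, NaCl, DTT, Triton; compound dosing: one concentration per compound; schedule: 5 min incubation before reading; benchmarks: neutral control DMSO, positive control TFP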
# CASP6 VEID inh = inhibitors of human caspase-6. hit rate 0.53% among 350,000. AID 686996. P55212. purified caspase-6, Z-VEID-R110 cleavage fluorescence. inhibition, % at 12.5 µM;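 active = mean inhibition across replicates at least about 35%, with every replicate also reaching that limit, limit read from the data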;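 also: 0% = median of neutral control wells and 100% = no fluorescence left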
# ERAP1 inh = inhibitors of human ERAP1 aminopeptidase. AID 652197. hit rate 0.15% among 340,000. recombinant ERAP1, Leu-AMC fluorescence, 60 min. inhibition, % at 10.7 µM. Q9NZ08;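 active = mean replicate inhibition of at least 30%, or all replicates individually reaching that 30% level; inactive = mean below 30% and not every replicate reaching it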;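 also: 0% = neutral control wells and 100% = L-leucinethiol positive control wells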
# Target sequence (Q9NZ08 whole entry, looked up): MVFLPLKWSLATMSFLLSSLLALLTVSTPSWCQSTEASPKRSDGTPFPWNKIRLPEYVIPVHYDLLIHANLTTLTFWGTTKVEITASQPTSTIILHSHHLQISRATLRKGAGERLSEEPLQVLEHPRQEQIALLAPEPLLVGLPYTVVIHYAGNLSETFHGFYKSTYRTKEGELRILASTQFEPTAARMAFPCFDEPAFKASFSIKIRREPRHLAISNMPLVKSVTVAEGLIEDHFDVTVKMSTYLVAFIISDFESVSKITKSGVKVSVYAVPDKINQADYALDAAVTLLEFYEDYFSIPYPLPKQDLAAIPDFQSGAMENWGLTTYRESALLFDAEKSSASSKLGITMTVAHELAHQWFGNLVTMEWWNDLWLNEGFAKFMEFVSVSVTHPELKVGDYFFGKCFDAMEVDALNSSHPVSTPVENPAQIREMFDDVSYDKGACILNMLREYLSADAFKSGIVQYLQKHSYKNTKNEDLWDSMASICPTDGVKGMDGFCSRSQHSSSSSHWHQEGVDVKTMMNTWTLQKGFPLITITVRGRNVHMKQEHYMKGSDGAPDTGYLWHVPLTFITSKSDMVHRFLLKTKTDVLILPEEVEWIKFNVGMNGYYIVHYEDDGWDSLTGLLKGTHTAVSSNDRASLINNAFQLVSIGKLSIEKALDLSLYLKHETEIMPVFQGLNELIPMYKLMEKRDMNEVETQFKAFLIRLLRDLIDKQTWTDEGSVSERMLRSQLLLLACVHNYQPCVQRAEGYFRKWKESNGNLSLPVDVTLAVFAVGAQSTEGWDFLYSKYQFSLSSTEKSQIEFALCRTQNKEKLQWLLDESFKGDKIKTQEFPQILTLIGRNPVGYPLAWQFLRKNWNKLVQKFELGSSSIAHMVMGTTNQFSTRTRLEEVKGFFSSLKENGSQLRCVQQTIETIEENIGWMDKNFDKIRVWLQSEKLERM
# Ecoli rRNA inh = selective bacterial rRNA inhibition in E. coli; E. coli WT GFP vs humanized-ribosome RFP mutants, fluorescence, 24 h; active compounds read low; DMSO median 0, no signal -100; GFP signal change (wild-type ribosome), % (test concentration not listed); hit rate 1.6% among 350,000;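 active = significant combined selectivity score with lowered wild-type GFP, culture density cut under 30%, mutant RFP and density less affected; inactive = any of these conditions unmet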
# PGC1a acetyl inh = PGC1a acetylation modulation, inhibitor mode. hit rate 0.17% among 350,000. U2OS PGC1a acetylation, AlphaScreen anti-acetyl-lysine; with virally co-expressed GCN5 acetyltransferase. inhibition, % at 15.6 µM;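 active = every replicate shows inhibition of at least 40%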;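 also: 0% = neutral control wells and 100% = positive control wells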
# ARNT TACC3 PPI = ARNT/TACC3 interaction disruption; AlphaScreen His-ARNT PAS-B/GST-TACC3 binding, luminescence; TACC3 fragment carries E629A point mutation; inhibition, % at 9.99 µM; hit rate 0.66% among 390,000;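 active = mean inhibition of replicates at least 50% and at least half of replicates each reaching 50%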;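 also: 0% = complete ARNT plus TACC3 wells and 100% = ARNT alone without TACC3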
# Starred values were filed as active, the others as inactive; · = not tested or not shown.
SMILES,S100A4 inh HTS,CASP6 VEID inh,ERAP1 inh,Ecoli rRNA inh,PGC1a acetyl inh,ARNT TACC3 PPI
COc1ccccc1C(=O)Nc1c(C(=O)N(CCN(C)C)Cc2ccco2)oc2ccccc12,-9.0,2.4,-1.1,-40.0*,·,10.7
Cc1nonc1CN(C)C(=O)c1cc(COc2ccc(F)cc2Cl)on1,-2.3,0.8,-0.2,-17.0,-0.9,13.9
COc1ccc(-c2c(C(=O)c3ccccc3)[nH]c(N)c2C(=O)NCc2ccccc2)cc1OC,3.9,-3.9,1.0,-35.5*,·,·
CCCC#Cc1cnc2c(c1)C(=O)N([C@H](C)CO)C[C@H](C)[C@H](CN(C)Cc1ccccc1)O2,8.9,-0.8,-0.1,1.6,·,·
C[C@H](CO)N1C[C@H](C)[C@@H](CN(C)S(C)(=O)=O)Oc2ccc(NS(=O)(=O)c3cn(C)cn3)cc2CC1=O,-0.3,6.3,0.9,5.3,-3.1,-6.9
O=C(C1CCCC1)N1CC(=O)N2[C@@H](CO)[C@@H](c3ccc(Br)cc3)[C@@H]2C1,-0.8,4.4,-0.9,-1.2,4.3,·
Cc1ccc([C@@H]2[C@@H]3C(=O)N(c4ccccc4)C(=O)[C@@H]3[C@]3(C)C(=O)N(Cc4ccccc4)CC(=O)N23)o1,-9.2,-4.3,1.4,0.0,7.1,1.1
COC(=O)c1ccc(COc2ccc(/C=N/NC(N)=S)cc2)o1,-5.2,-2.4,-8.9,-28.6*,2.4,·
O=C(COC(=O)c1n[nH]c2ccccc12)c1cccc(Br)c1,-1.7,1.0,2.9,-38.2*,-2.6,2.3
CC(C)NC(=O)N(C)C[C@@H]1Oc2ccc(NC(=O)c3ccncc3)cc2CC(=O)N([C@H](C)CO)C[C@H]1C,-4.7,6.1,4.8,3.6,3.4,-1.5
COc1ccc2c3c([nH]c2c1)[C@H](CO)N(C(=O)C1CCCCC1)CC31CN(C(=O)c2ccncc2)C1,·,·,·,-1.8,-1.8,·
O=C(N/N=C/c1cccs1)c1ccc(-n2cccc2)cc1,0.2,2.3,4.5,-22.6*,·,4.1
O=C(NNC(=S)NC1CCCCC1)c1sc2ccccc2c1Cl,-0.4,-2.1,9.5,-19.5*,4.9,-0.7
O=C(NC1CCC1)[C@@H]1[C@@H](CO)[C@@H]2Cn3c(ccc(-c4ccccc4)c3=O)[C@@H]2N1CC1CC1,11.1,-1.0,2.6,-6.5,2.8,·
CC(C)NC(=O)N[C@@H]1CC[C@@H](CC(=O)N2CCCCC2)O[C@H]1CO,2.5,-1.6,0.1,-1.5,·,6.7
COc1cccc(NC(=O)CN(C)CC(=O)Nc2ccccc2-c2ccccc2)c1,0.7,-4.7,5.9,-24.3*,·,-6.5
C[C@@H]1CN([C@@H](C)CO)C(=O)c2cc(NC(=O)CCCN(C)C)ccc2O[C@H]1CN(C)S(=O)(=O)c1ccc(Cl)cc1,1.3,-2.3,-0.8,5.0,-4.1,-8.9
C[C@@H]1CN([C@H](C)CO)C(=O)c2cc(NC(=O)Nc3ccccc3)ccc2O[C@@H](C)CCCCO[C@@H]1CN(C)Cc1ccc(C(F)(F)F)cc1,·,·,·,-0.3,8.8,-10.5
CC(/C=C1\SC(=S)N(NC(=O)c2ccncc2)C1=O)=C\c1ccccc1,-8.8,9.9,3.5,-32.0*,2.1,5.7
O=C(C[C@@H]1CC[C@H](NC(=O)Nc2cc(F)ccc2F)[C@@H](CO)O1)NCc1ccccn1,-6.9,-3.3,-1.8,4.3,-6.5,-16.8
COCC(=O)N(C)C[C@@H]1Oc2cc(C#C[C@H](C)O)ccc2S(=O)(=O)N([C@@H](C)CO)C[C@H]1C,3.4,-0.4,-1.3,2.6,-13.1,-0.1
COc1ccc(NC(=O)N(C)C[C@@H]2Oc3c(NC(=O)Nc4ccccc4)cccc3C(=O)N([C@@H](C)CO)C[C@@H]2C)cc1,-2.1,0.6,-3.6,-5.4,11.6,4.9
Clc1nc(-c2ccccn2)nc2scc(-c3ccccc3)c12,·,·,·,·,-20.8,60.0*
O=C(O)C/C(=C\c1cccc(NC(=O)c2ccccc2Cl)c1)c1nc2ccccc2s1,0.6,3.7,-0.9,-35.0*,12.8,-2.6
C/C(=N/NC(=O)c1cccs1)c1c(C)[nH]n(-c2nc3ccccc3s2)c1=O,-1.6,1.9,3.7,-46.2,·,47.0*
SMILES,S100A4 inh HTS,CASP6 VEID inh,ERAP1 inh,Ecoli rRNA inh,PGC1a acetyl inh,ARNT TACC3 PPI
COC(=O)Cc1[nH]n(-c2nc3ccccc3s2)c(=O)c1C(C)=Nc1ccc(Cl)cc1,-1.6,11.1,-2.4,-3.8,·,3.2
O=C(C[n+]1cc(-c2ccc(Cl)cc2)n2c1CCC2)Nc1nc(-c2ccccc2)cs1,-3.9,-5.7,-1.6,-44.4*,·,4.8
COc1ccccc1N(C1=NCCCS1)S(=O)(=O)c1ccc(C(C)(C)C)cc1,-1.1,-2.4,3.7,-16.0*,-20.9,2.3
C[C@H](CO)N1C[C@H](C)[C@@H](CN(C)C(=O)CN(C)C)Oc2cc(Br)ccc2S1(=O)=O,5.1,-1.4,0.1,6.0,-15.2,15.0
CCCCN(C(=O)c1ccc([N+](=O)[O-])o1)c1c(N)n(CC(C)C)c(=O)[nH]c1=O,-1.9,3.6,87.1*,11.3,5.8,-1.8
C/C(=N/NC(=O)c1ccc(C(C)(C)C)cc1)c1ccccn1,-1.7,1.4,·,-27.8,7.3,65.3*
N#C/C(=C\c1ccc(O)cc1)c1nc2ccccc2o1,5.2,2.3,1.1,-35.1*,-18.2,6.8
CCc1ccc(/C=N/NC(=S)NCCc2ccccc2)cc1,·,·,·,·,11.2,-1.4
C/C(N)=C(/C#N)C(=O)COC(=O)c1cc2c(s1)CCC(C)C2 (stereo not drawn),-19.4,-0.2,6.8,-28.5*,·,·
CCN(CC)S(=O)(=O)c1cccc(NC(=O)c2ccc(SC)cc2OC)c1,-1.2,-0.9,1.9,-25.1*,·,-1.1
COc1ccc(S(=O)(=O)/N=C2\C=C(Nc3ccc(O)cc3)C(=O)c3ccccc32)cc1,0.1,78.2*,-2.6,-45.5,·,40.8
C[C@@H]1CN([C@@H](C)CO)C(=O)c2cc(NS(C)(=O)=O)ccc2O[C@@H]1CN(C)CC1CC1,·,·,·,-0.1,·,·
CC(/C=C1\SC(=S)N(NS(=O)(=O)c2ccccc2)C1=O)=C\c1ccccc1,-0.7,21.9,·,-43.1*,-2.5,-2.0
N#CC(C(=S)Nc1ccccc1)c1nc2ccccc2[nH]1 (stereo not drawn),-2.7,-0.3,3.1,-37.5*,-15.0,-2.7
Cc1ccc([C@H]2C(C(=O)O)=CC[C@@H](c3ccc(C)cc3)N2S(=O)(=O)c2ccccc2C)cc1,-6.8,7.6,·,-39.0*,11.6,-7.8
O=C(NCc1ccc(Cl)cc1Cl)C1CC(=O)N(Cc2ccccc2)C1 (stereo not drawn),1.6,2.6,1.2,-22.8*,1.9,1.0
CC(C)Cc1csc(NC(=O)c2ccc(Br)cc2)c1C(=O)O,-1.8,1.6,-3.0,-26.4*,-2.4,-2.8
O=C(Nc1cccc(Oc2ccc(C(=O)O)c(C(=O)O)c2)c1)c1ccc(-c2ccccc2)cc1,-2.7,42.0*,·,-9.0,1.2,·
Cc1ccc(Cl)cc1N1CCN(S(=O)(=O)N2CCCCC2)CC1,0.8,1.5,2.2,-28.4,-5.4,-0.4
Cc1ccc(C(=O)N(CCCN(C)C)c2nc3ccc(Cl)cc3s2)cc1C,-3.9,2.0,-2.0,-57.3,-28.1,15.0
